Laboratory results published in article PMC4129520 (Neuron, 2014).

Columns and labels:
γ-secretase [1] = settings: ref Hong et al., 2011; cited from earlier work
γ-secretase [2] = assay: GM1-bound Aβ in TBS-Tx extracts of 3 mo J20 tg mice after Compound E; assay type: in vivo, mouse
Procedure, shortened: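 3-month J20 transgenic mice were injected with test compound or vehicle, and brains were harvested 2.5 h or 5 h later. Brains were Dounce-homogenized in ice-cold TBS (20 mM Tris-HCl, 150 mM NaCl, pH 7.4) with protease inhibitors and spun 175,000 g for 30 min at 4 °C. The pellet was re-extracted the same way in TBS-1% Triton-X. Both extracts underwent R1282 IP, then WB: 3D6+6E10+266+2G3+21F12 for Aβ, CTβ for GM1. N=4 vehicle mice; mean ± SEM; 2-way ANOVA with Bonferroni post-test.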

## C[C@H](NC(=O)Cc1cc(F)cc(F)c1)C(=O)N[C@H]1N=C(c2ccccc2)c2ccccc2N(C)C1=O [Compound E]
γ-secretase [1]
  t1/2 of decline in brain ISF Aβ: ~ 2 h
γ-secretase [2]; 3 mo J20 tg mice, brains harvested 2.5 h or 5 h after injection, N=3 and 4 mice
  Levels of GM1-bound Aβ in TBS-Tx: decreased
γ-secretase [2]; data not shown
  Effect on total GM1 levels in the brain: no effect
